bCat nuc transl – modulators of beta-catenin nuclear translocation | HeLa beta-catenin nuclear translocation, immunofluorescence imaging | AID 1665 | nuclear translocation activity, % at 5 µM | 190,000 tested, 0.3% active;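 active = nuclear translocation activity above 50% at 5 µM, with a well cell count of 50 or more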;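 note: per-cell ratio of nuclear to cytoplasmic median beta-catenin stain intensity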
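System: Human HeLa cells, endogenous beta-catenin | Compound dosing: 5 µM primary, 0.02–20 µM confirmation | Timing: 24 h compound exposure at 37°C, 5% CO2 | Measured by: Fluorescence imaging of beta-catenin antibody stain plus DAPI | Read-out basis: % activation of per-cell nuclear versus cytoplasmic median beta-catenin signal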
STAT3 activator – increases IL-6 driven STAT3 reporter signal; U3A cells, IL-6 STAT3-luciferase reporter, luminescence; 100% = signal with IL-6 EC80 alone; activation (% of control), % at 5.6 µM; 190,000 tested, 0.91% active;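 active = activation above the screen-wide mean of compound activation plus 3 SD, cut at about 130% in these data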
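system = STAT3-luciferase reporter U3A cells | reagent = IL-6 stimulus at 33 ng/mL final | timing = 1 h compound pre-exposure, 6 h IL-6 stimulation, 37 °C | measured by = luminescence | evaluation = % activation versus median of IL-6-stimulated wells | control set = IL-6-only wells as 100% reference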
STAT3 blocker – reduces IL-6 driven STAT3 reporter signal. 190,000 tested, 0.89% active. U3A cells, IL-6 STAT3-luciferase reporter, luminescence; host cell line lacks STAT1. AID 862. inhibition, % at 5.5 µM;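 active = inhibition above the mean inhibition across all screened compounds plus 3 SD, cut at about 44% in these data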
STAT1 blocker – STAT1 signaling inhibition | NIH 3T3 STAT1-luciferase reporter, IFN-gamma, luminescence | inhibition, % at 5.5 µM | 200,000 tested, 0.35% active;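 active = inhibition above a set limit, the mean inhibition across all tested compounds plus 3 SD, cut at about 34% in these data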
MT stabilizer – microtubule stabilization, imaging screen. HeLa tubulin immunostaining HCS, 24 h; share of cells brighter than vehicle mean+2SD. % tubulin-high responders, % at 10 µM. 200,000 tested, 0.83% active;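 active = plate Z-score above 3 for both tubulin-high and condensed-nucleus cell shares, with cell loss under 80%, at 10 µM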;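 note: anti alpha tubulin signal scored within the nucleus-defined area of each cell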
Of the large screens only hits and unclear results are named; the others gave an inactive call. In the library only some 2.4% were active in any assay of this set; here they are far more common.

Cc1ccn2cc(C(=O)Nc3ccccc3N3CCOCC3)nc2c1	none
O=C(N/N=C/c1c(Cl)[nH]c2ccccc12)c1ccc2c(c1)OCCO2	none (no result: STAT3 activator, STAT3 blocker, STAT1 blocker, MT stabilizer)
CCOc1c(Nc2ccc(C(C)C)cc2)c(=O)c1=O	none (no result: STAT3 activator, STAT3 blocker, STAT1 blocker, MT stabilizer)
CC(C)n1cc(/C=N\NC(=O)c2cc3c(ccc4ccccc43)o2)c2ccccc21	none
COc1ccc(/C=N/NC(N)=S)cc1OC(=O)c1ccccc1	MT stabilizer 38
O/N=C(\c1ccc(Cl)cc1Cl)c1ncc(C(F)(F)F)cc1Cl	none (no result: bCat nuc transl)
COC(=O)C(=Cc1ccccc1[N+](=O)[O-])C(=O)OC	none (no result: STAT3 activator, STAT3 blocker, STAT1 blocker, MT stabilizer)
COC(=O)c1c(-c2cccc3ccccc23)csc1NC(=O)Cc1ccc(OC)c(OC)c1	MT stabilizer 52 (no result: bCat nuc transl)
CC(C)c1ccc(-n2c(-c3ccccc3)c[n+]3c2CCc2ccccc2-3)cc1	STAT3 blocker 80, STAT1 blocker 40
CCn1ncc(CN2CCN(Cc3cccc(OC)c3)C(CCO)C2)c1C (stereo unspecified)	none
Cn1c(SCC(=O)N=Nc2c(O)[nH]c3ccccc23)nc2ccccc21	none
O=C(NCCC1=CCCCC1)C(=O)NCc1ccncc1	none
CCN1CCN(CC(=O)c2c[nH]c3ccccc23)CC1	STAT3 activator 133
O=C(CN(C(=O)c1ccccc1Cl)N1C(=O)C2C3C=CC(C3)C2C1=O)c1cccs1 (stereo unspecified)	none
CCN(c1ccccc1)S(=O)(=O)c1ccc(Cl)c(C(=O)N(CC2CCCO2)C2CCS(=O)(=O)C2)c1 (stereo unspecified)	none
Cc1cccc(N2CCN(C(=O)c3ccc(Cl)c(S(=O)(=O)NCc4ccco4)c3)CC2)c1C	MT stabilizer 42
N=C1c2ccccc2CN1NC(=O)COc1ccc(Cl)cc1	none
Cc1cc(C(=O)COC(=O)c2ccc[nH]c2=O)c(C)n1-c1ccccc1	STAT3 blocker 49, STAT1 blocker 36
O=C(/C=C/c1ccccc1O)c1ccc(Cl)cc1	STAT3 activator 135
CCc1ccc(C(=O)CSc2nc(C)cc(=O)[nH]2)cc1	none
CC1CCCC(C)N1C(=O)CSc1nc2ccccc2s1 (stereo unspecified)	STAT3 activator 133
CC(=O)c1ccc(-n2c(SCC(=O)c3c[nH]c4ccccc34)nc3ccccc3c2=O)cc1	none
COc1cc(/C=N/NS(=O)(=O)c2ccc(C)cc2)ccc1OCc1ccc(C(=O)O)cc1	STAT3 blocker 54, STAT1 blocker 85
O=[N+]([O-])c1nn(-c2ccccc2)[n+]([O-])c1N1CCN(c2ccccc2F)CC1	none
N#CC1=C2SCC(O)(c3ccccc3)N2C(=O)CC1c1ccccc1F (stereo unspecified)	MT stabilizer 47 (no result: bCat nuc transl)
COc1ccc(N(CC(=O)NCc2ccc(Cl)cc2)S(=O)(=O)c2ccccc2[N+](=O)[O-])c(OC)c1	none
O=C(c1ccco1)N1CCN(C(=O)c2cc(-c3ccccn3)nc3ccc(Cl)cc23)CC1	STAT3 activator 135 (no result: bCat nuc transl)
CCNC(=O)n1cc(-n2cncn2)c(-c2ccccc2)n1	none
COC(=O)c1ccc(NC(=O)C(=O)c2cccn2C)cc1	STAT3 blocker 79, STAT1 blocker 47
c1ccc(Cc2nn3c(COc4ccccc4)nnc3s2)cc1	STAT3 activator 134
Cc1ccc(-c2cc3c(nn2)-c2ccccc2C3=O)cc1	none (no result: STAT3 activator, STAT3 blocker, STAT1 blocker, MT stabilizer)
COc1ccccc1N/N=C/c1ccc2c(c1)OCO2	STAT3 blocker 72, STAT1 blocker 51
CC1=CN2C(=N)/C(=C\c3cn(CCCOc4ccccc4)c4ccccc34)C(=O)N=C2S1	none
COC(=O)c1sc2ccccc2c1-n1cccc1C(=O)C(=O)Nc1ccc(C)cc1	MT stabilizer 32 (no result: bCat nuc transl)
Cc1cc(=O)oc2ccc(OCC(=O)N3CCC(C)CC3)cc12	STAT3 activator 135
CCOc1ccccc1NC(=O)Nc1ccc(CC#N)cc1	none (no result: STAT3 activator, STAT3 blocker, STAT1 blocker, MT stabilizer)
Cc1ccc(CSc2nccc(-c3c(C)nc4ccccn34)n2)cc1	bCat nuc transl 55 (no result: STAT3 activator, STAT3 blocker, STAT1 blocker, MT stabilizer)
CCOc1ccc(-c2nnc(-c3cccs3)o2)cc1OCC	none
CCOC(=O)C1CCCN(S(=O)(=O)c2ccccc2)C1 (stereo unspecified)	none
COc1ccc(/C=N/NC(=O)c2ccc(Cl)cc2)cc1Cn1cc(Cl)cn1	none
COc1cccc(-c2cc(=O)c3cc(NC(=O)c4ccc(Cl)cc4)ccc3[nH]2)c1	MT stabilizer 26
CCCCOCCCNc1ncnc2c1[nH]c1ccccc12	STAT3 blocker 56, STAT1 blocker 41
O=C(CN1CCOCC1)Nc1ccccc1Sc1ccc(Cl)cc1	none
CN(Cc1ccccc1)C1=CC(=[N+]2CCCC2)CC(C)(C)C1	none (no result: STAT3 activator, STAT3 blocker, STAT1 blocker, MT stabilizer)
COc1ccc(CCNC(=O)C2CCN(C(=O)c3ccc([N+](=O)[O-])cc3)CC2)cc1	none
O=C(O)C(=O)/C(=C\c1ccc(Cl)cc1)c1ccc2ccccc2n1	STAT3 activator 147
CCOC(=O)C1=NN(c2ccc(OC)cc2)C(c2ccccc2)CC1=O (stereo unspecified)	none
CC1(C)CC(Nc2ccc(Nc3ccccc3)cc2)CC(C)(C)N1	none (no result: STAT3 activator, STAT3 blocker, STAT1 blocker, MT stabilizer)
COc1cc(C2=NOC(C(=O)NCc3ccc(F)cc3)C2)cc(OC)c1OC (stereo unspecified)	bCat nuc transl 73, MT stabilizer 24
Cc1ccc(CNC(=O)Cc2ccc(-c3ccccc3)cc2)cc1	none (no result: bCat nuc transl)
CCOc1ccccc1C(=O)NC(C)c1ccc2c(c1)OCO2 (stereo unspecified)	MT stabilizer 42
CC1C/C(=C\c2cccnc2)C(=O)/C(=C/c2cccnc2)C1 (stereo unspecified)	MT stabilizer 32
COc1ccc(C2=NOC(C(=O)NCc3ccc(F)cc3)C2)cc1OC (stereo unspecified)	bCat nuc transl 56, STAT3 activator 134, MT stabilizer 14
O=C(Nc1ccccn1)C1COc2ccccc2O1 (stereo unspecified)	none
COC(=O)NC(=S)Nc1ccc(Oc2ccc(Cl)cc2Cl)c(Cl)c1	MT stabilizer 26
Cc1csc2c(N(C)CCO)ncnc12	none (no result: STAT3 activator, STAT3 blocker, STAT1 blocker, MT stabilizer)
CCOc1ccc(NC(=O)CN(c2ccc([N+](=O)[O-])cc2)S(=O)(=O)c2ccccc2)cc1	MT stabilizer 14
CCOC(=O)c1ccc(NC(=O)c2cn(CCC#N)nc2-c2ccc3c(c2)OCCO3)cc1	none
CCc1ccc(CCC(=O)Nc2ncc(Cc3ccccc3Cl)s2)o1	bCat nuc transl 150, MT stabilizer 12
Cn1c(SCC(=O)N2c3ccccc3CCc3ccccc32)nnc1-c1ccc(O)cc1	none
CCn1cc(/C=N/NC(=O)c2cc3c(ccc4ccccc43)o2)c2ccccc21	MT stabilizer 41
Cc1cccc(OCCSc2nc(N)cc(N)n2)c1	none (no result: STAT3 activator, STAT3 blocker, STAT1 blocker, MT stabilizer)
Cc1nc2c(C)cccc2cc1C(=O)N/N=C/c1cccc([N+](=O)[O-])c1	MT stabilizer 20
O=C(c1ccco1)N1CCN(C(=O)c2cc(-c3ccccc3)nc3ccccc23)CC1	none
